# Screening data deposited in PubChem by several laboratories.
# A selection: hits, their analogues and other compounds. The true share with any hit is near 2.1%.
# Scp-1 inhibitor – inhibitors of human Scp-1 phosphatase; Q9GZU7; Recombinant Scp1, phosphopeptide, malachite green phosphate absorbance; hit rate 0.88% among 340,000; inhibition, % at 20 µM; AID 493091;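 active = inhibition above about 50% at 20 µM, limit read from the data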;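 note: plate controls were DMSO wells with enzyme for no effect and wells lacking enzyme for full effect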
# Target sequence (Q9GZU7 76-261 limits assumed): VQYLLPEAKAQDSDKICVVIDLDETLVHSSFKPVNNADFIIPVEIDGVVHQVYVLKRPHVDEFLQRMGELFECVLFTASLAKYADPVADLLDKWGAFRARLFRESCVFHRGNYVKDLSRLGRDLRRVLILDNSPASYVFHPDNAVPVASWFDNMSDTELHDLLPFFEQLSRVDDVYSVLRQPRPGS
#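 System: SCP-1 catalytic domain; Reagent: Phospho 17-mer peptide substrate; Doses: one concentration, 20 µM, with 1.0% DMSO; Incubation: 45 min room-temperature reaction, 5 min colour, 30 min stabiliser; Signal: Phosphate-binding colour reagent, absorbance read at 630 nm.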
# STEP block – inhibitors of human striatal-enriched phosphatase STEP; P54829; recombinant STEP, OMFP fluorogenic substrate, fluorescence; inhibition, % at 20 µM; hit rate 0.25% among 360,000; AID 588621;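 active = inhibition at 20 µM, scaled per plate between control wells, above about 37%, limit read from the data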;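 note: 0% = DMSO with enzyme and substrate and 100% = substrate only without enzyme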
#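 System: STEP (striatal-enriched tyrosine phosphatase) enzyme, cell-free; medium: Bis-Tris pH 6.0 buffer with DTT, detergent; dosing: 20 µM, 1% DMSO; times: reaction 20 min, ambient temperature; detection: fluorescence, 480/540 nm; read-out basis: normalized % inhibition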
# GRK2 aptamer HTS – inhibitors of human GRK2 displacing RNA aptamer; inhibition of aptamer binding, % at 10 µM; bead flow cytometry, FAM-aptamer displacement from GRK2; hit rate 0.59% among 330,000;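 active = inhibition of aptamer binding above 40%, roughly 3 SD of noise, on plates passing a quality check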;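 note: median bead fluorescence of bound FAM aptamer so fluorescent compounds give negative values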
# LMPTP block – blocks human LMPTP phosphatase; P24666; recombinant LMPTP-A, OMFP fluorogenic substrate, fluorescence intensity; inhibition, % at 20 µM; hit rate 0.22% among 360,000;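 active = compounds that cut the enzyme signal by at least half of the control window in the single-dose screen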;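 note: plate controls were DMSO wells with enzyme plus substrate for no effect and substrate without enzyme for full effect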
# Target sequence (P24666 whole entry, looked up): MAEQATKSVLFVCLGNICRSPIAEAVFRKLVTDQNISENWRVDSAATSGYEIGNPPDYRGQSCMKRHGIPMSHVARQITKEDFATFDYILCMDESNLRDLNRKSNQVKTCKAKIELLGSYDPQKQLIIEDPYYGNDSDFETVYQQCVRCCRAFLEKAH
#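 Test system: LMPTP-A phosphatase enzyme. Amount: LMPTP-A at 0.625 nM final in the reaction. Reagent: OMFP substrate, 400 µM final. Times: 50 min at room temperature. Signal: endpoint fluorescence intensity from OMFP dephosphorylation. Read-out basis: % inhibition. Benchmarks: no-enzyme and uninhibited controls.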
# SUMO1 PPI mod – modulators of human SUMO1-mediated protein-protein interactions; hit rate 0.33% among 360,000; inhibition, % at 20 µM; SUMO1 binding to a labelled peptide, TR-FRET, 1 h; in the data active = inhibition above about 37%
# Target sequence (P63165 whole entry, looked up): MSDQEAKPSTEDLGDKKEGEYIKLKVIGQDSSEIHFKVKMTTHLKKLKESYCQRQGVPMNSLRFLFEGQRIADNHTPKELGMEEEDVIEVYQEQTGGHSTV
# DNMT1 block – blocks human DNA methyltransferase DNMT1; inhibition (reported as % activation of signal), % at 10 µM; hit rate 0.83% among 360,000; P26358; DNMT1 molecular beacon, Hinp1I cleavage, fluorescence; in the data active = inhibition above about 50%
# Scp-1 conf – Scp-1 (human) inhibition, single-dose confirmed; shares compounds with Scp-1 inhibitor; AID 540281; inhibition, % at 20 µM; recombinant SCP-1 catalytic domain, phosphate release, malachite green absorbance; hit rate 61% among 2,500;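 note: plate controls were DMSO with enzyme for no effect and buffer wells lacking enzyme for full effect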
# Scp-1 MG ctr – interferes with malachite green readout, flagging false Scp-1 hits. shares compounds with Scp-1 inhibitor. Colorimetric interference counterscreen, malachite green absorbance 630 nm. apparent inhibition (interference), % at 20 µM. 2,500 tested, under 10 active. AID 540313;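 note: compounds added after enzyme reaction finished so only phosphate colour detection is probed; plate controls were DMSO wells with completed Scp-1 reaction for no effect and substrate wells lacking enzyme for full effect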
# Scp-1 Tm shift – binds human Scp-1, shifting its melting temperature; hit rate 25% among 1,500; shares compounds with Scp-1 inhibitor; Recombinant SCP1, Sypro Orange thermal shift Tm; AID 540329; thermal shift relative to vanadate control, % at 40 µM;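 active = substances whose mean melting-temperature shift, as a percentage of the reference inhibitor's shift, reaches about 5.3%, limit read from the data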;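 note: 0% = Tm of DMSO wells and 100% = Tm with sodium orthovanadate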
# * hit, by the source's call; nt = no result given.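 Rule for the calls, unless noted: active = inhibition of at least 30% at 20 µM; inactive = the rest.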
SMILES,Scp-1 inhibitor,STEP block,GRK2 aptamer HTS,LMPTP block,SUMO1 PPI mod,DNMT1 block,Scp-1 conf,Scp-1 MG ctr,others
O=C(CN1CCN(Cc2ccc(F)cc2Cl)C1=O)NCCc1ccccc1,50*,-1,0,-1,0,7,6,-11,
C[N+]1(CCOS(=O)C23CC4CC(CC(C4)C2)C3)CCOCC1 (stereo not given),105*,-3,3,-2,3,0,-5,-7,
CCCCn1cnc2c(c(-c3ccccc3)c(-c3ccccc3)n2Cc2ccco2)c1=N,-3,-2,0,0,1,-2,nt,nt,
CCC(C(=O)NCCCN1CCN(C)CC1)n1nc(C)c2sc3ccccc3c2c1=O (stereo not given),-6,-2,1,-5,-11,1,nt,nt,
O=C(NCc1ccco1)C1(c2ccccc2)CCCC1,0,-2,0,-2,-1,3,nt,nt,
CCOC(=O)c1c(-n2c(C)cc(C=O)c2C)sc2c1CCCC2,0,3,1,0,-3,-3,nt,nt,
Cc1csc(CNc2ncnc3ccc(-c4cccnc4)cc23)c1,-3,4,3,3,5,-3,nt,nt,
O=C(O)COc1ccccc1/C=C1\SC(=S)N(/N=C/c2ccccc2O)C1=O,63*,1,1,1,31,-8,59*,-13,Scp-1 Tm shift=8.2*
COc1cc(OC)cc(-c2cc3cc4c(cc3cn2)OCO4)c1,-2,0,0,3,-5,-13,nt,nt,
O=C(CCCc1nc(-c2ccccc2)no1)NCc1cccnc1,70*,3,0,1,0,-12,7,-11,
COc1ccccc1Nc1nn2c(=O)c3ccc(C(=O)N4CCCCC4)cc3nc2s1,-6,1,1,2,5,-2,nt,nt,
C=CCOc1cccn2c(N(C=O)Cc3ccc(OC)cc3)c(CC)nc12,nt,-1,nt,3,0,-2,nt,nt,
CCCNC(=O)C1(C)CCN(Cc2ccc(-c3ccccc3)o2)C1 (stereo not given),nt,2,nt,1,-2,6,nt,nt,
C[C@]12CC[C@@H]3c4cc(O)c(O)cc4CC[C@H]3[C@@H]1CC[C@@H]2O,-14,-2,2,0,-1,-4,nt,nt,
O=C(NCC[C@H]1CC[C@@H](NC(=O)C2CCC2)[C@@H](CO)O1)c1cc(Cl)cc(Cl)c1,nt,nt,nt,-2,4,nt,nt,nt,
Nc1ccc2cccc(O)c2c1,56*,2,nt,17,17,49,54*,-7,Scp-1 Tm shift=13*
Cc1cccc(NC(=O)CN2C(=O)S/C(=C\c3ccc(O)c([N+](=O)[O-])c3)C2=O)c1,80*,5,0,8,-2,-4,77*,-4,Scp-1 Tm shift=26*
O=C(O)CC(C(=O)O)C(=Cc1ccccc1)c1ccccc1 (stereo not given),nt,-1,nt,-2,-1,8,nt,nt,
O=[N+]([O-])c1cc2c(c3cccnc13)COCO2,62*,0,nt,13,-21,23,52*,-10,Scp-1 Tm shift=-2
Cc1ccc(S(=O)(=O)N(C)C[C@@H]2Oc3ccc(NS(=O)(=O)c4ccccc4)cc3CC(=O)N([C@@H](C)CO)C[C@H]2C)cc1,50*,1,nt,0,1,-3,11,9,
Cn1c(SCC(=O)N/N=C/C=C/c2ccco2)nc2ccccc21,73*,-1,4,28,-1,57*,62*,-9,Scp-1 Tm shift=1
O=C(NNC(=O)c1ccccc1Br)c1ccc2nc[nH]c2c1,73*,18,29,5,12,22,66*,-10,Scp-1 Tm shift=3
C=CC[C@@H](CC(=O)NCCO)C(=O)NC[C@H](OC(=O)[C@@H](CC=C)CC(=O)OC(C)(C)C)c1ccccc1,-8,0,2,-2,2,1,nt,nt,
CCCCn1c2c(c(=N)c3c1CCC3)CCC2,94*,-3,10,0,5,1,-11,-15,
C[C@H]1CN([C@@H](C)CO)C(=O)CCCn2nncc2CO[C@H]1CN(C)C(=O)NC1CCCCC1,nt,0,nt,-1,0,3,nt,nt,
SMILES,Scp-1 inhibitor,STEP block,GRK2 aptamer HTS,LMPTP block,SUMO1 PPI mod,DNMT1 block,Scp-1 conf,Scp-1 MG ctr,others
S=C(c1ccc(Cl)cc1)N1CCN(Cc2ccccc2)CC1,-5,2,1,1,-2,0,nt,nt,
COc1ccc(S(=O)(=O)N2CCN(C(=O)c3ccc([N+](=O)[O-])o3)CC2)cc1,51*,6,8,1,-35,8,42*,-15,Scp-1 Tm shift=4
O=C(CCCCCn1c(SCc2ccncc2)nc2ccccc2c1=O)NCc1ccco1,56*,2,14,22,10,19,32*,-10,Scp-1 Tm shift=-13
Cc1ccc(NC(=O)CSc2n[nH]c(-c3ccco3)n2)c(C)c1,6,-2,0,0,7,0,nt,nt,
CC1NC(=O)NC1CCCCCC(=O)Nc1ccc(F)cc1 (stereo not given),13,-2,0,0,2,3,-18,-15,
O=C(CSc1nnc(CNC(=O)c2ccccc2)o1)NCc1ccco1,7,-1,7,-2,4,0,nt,nt,
CCCS(=O)(=O)NC(=O)C1(C)CCN(C(=O)c2ccc(C#N)cc2)C1 (stereo not given),nt,4,nt,-1,2,1,nt,nt,
C[C@H](CO)N1C[C@H](C)[C@@H](CN(C)C(=O)Nc2ccc(C(F)(F)F)cc2)Oc2ccc(NS(=O)(=O)c3cn(C)cn3)cc2C1=O,73*,0,4,1,2,9,-15,-19,
O=C(Nc1cccc(-c2nc3ncccc3o2)c1)c1cc2ccccc2o1,3,-3,0,2,-2,1,nt,nt,
CCCCOc1ccc(C(=O)NCC(=O)N(C)Cc2nc3ccccc3c(=O)[nH]2)cc1,-6,0,0,-2,-3,19,nt,nt,
O=C(O)CN1C(=O)/C(=C2\C(=O)N(Cc3ccccc3Cl)c3ccccc32)SC1=S,82*,52*,7,9,-2,9,62*,-20,Scp-1 Tm shift=16*
Cc1ccc(NC(=O)CSc2nc3nn(-c4ccccc4)c(=O)c-3c3n2CCCCC3)cc1F,-13,4,3,3,-12,-10,nt,nt,
COc1cccc(-c2cnc3c(NC(C)=O)cc(-c4ccc(C(=O)NC5CC5)cc4)cn23)c1,nt,-1,nt,5,-11,-3,nt,nt,
CCCS(=O)(=O)NC(=O)C1(C)CCCN(C(=O)c2c(-c3ccccc3)noc2C)C1 (stereo not given),nt,0,nt,-1,0,9,nt,nt,
COc1cccc(S(=O)(=O)Nc2noc3ccccc23)c1,-10,-2,3,2,1,1,nt,nt,
